Consider seven compounds from PMC7529613 (International Journal for Parasitology: Drugs and Drug …, 2020).

A word on the inhibition: it is the change of the read-out against control, counted positive when it falls. As a reminder, the IC50 is the midpoint of a concentration-inhibition curve.

The test system of one data set is C. parvum. Nature of the data set: C. parvum growth inhibitory assay. It is filed as cell-based, Cryptosporidium parvum. In outline:
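Sporozoites were excysted (HBSS, 60 min at 37 °C, then 1.5% sodium taurocholate, 60 min) and […]. 4 × 10^4 were added per well to confluent HCT-8 cells in supplemented RPMI-1640. […] After 72 h at 37 °C/5% CO2: fixed, antibody-stained, microscopy fluorescence quantified. […] Triplicate, ≥3 repeats.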

For a further data set, the system named is T. gondii. Nature of the data set: T. gondii growth inhibitory assay. Conditions: for IC50: read-out: IC50 T. gondii (anti-Toxoplasma IC50); for selectivity ratio at 48 h: human, Selectivity index (SI) = Cytotoxicity IC50/Anti-parasitic IC50, HFF cytotoxicity IC50 / anti-Toxoplasma IC50. In kind it is cell-based, Toxoplasma gondii. In outline: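 YFP-expressing RH-strain tachyzoites (~3500/well) were added to confluent HFF in supplemented IMDM. Test compound in DMSO (20 μM single dose, or 0–8 μM / 0–40 μM series) was added immediately or 2 h post-infection. Atovaquone 0.48 μM was the positive control; DMSO the negative. After 48 h at 37 °C/5% CO2, parasite YFP fluorescence was quantified by microscopy. IC50 came from triplicate-mean dose–response curves. SI = HFF cytotoxicity IC50/anti-Toxoplasma IC50.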

Data set [1] is described as follows: Cytotoxicity assay. In kind it is cell-based. Conditions: human, uninfected HCT-8 cells. The gist of the method:
(§1)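 Confluent host cells were used: HCT-8 in phenol-red-free supplemented RPMI 1640, HFF in phenol-red-free DMEM with 10% FBS. Test compound in DMSO was added at 0–700 μM, with matched DMSO controls, for 48 h at 37 °C/5% CO2. WST-1 was added for 1 h in the dark and absorbance read at 420 nm. Viability inhibition was taken relative to DMSO. IC50 came from dose–response curves of triplicate means.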

Data set [2] can be described thus: Cytotoxicity assay. The note with it: human, uninfected HFF cells. It is filed as cell-based. The gist of the method: as §1
The next data set deals with Cryptosporidium. The note with it: read-out: anti-Cryptosporidium IC50; ref Li et al., 2019; cited from earlier work.
Setting [3] is: Toxoplasma gondii, HFF, 48 h, read-out: Inhibition of T. gondii growth.

Take `CC(C)=CCC/C(C)=C\COC(=O)NC(=O)C12CC3CC(CC(C3)C1)C2` [GMG-1-09, (Z)-3,7-Dimethylocta-2,6-dien-1-yl (adamantane-1-carbonyl)carbamate]: the inhibition at 20 µM in the data set with C. parvum (Cryptosporidium parvum, HCT-8, read-out: Inhibition of C. parvum growth) was ~70%. The selectivity ratio at 72 h in the data set on C. parvum (human, Selectivity index (SI) = Cytotoxicity IC50/Anti-parasitic IC50, HCT-8 cytotoxicity IC50 / anti-Cryptosporidium IC50) is ~14. Further, in the data set with T. gondii (YFP-expressing RH tachyzoites in HFF cells, 48 h of culture), the “IC50 T. gondii (anti-Toxoplasma IC50)” value is “not potent”. Also, 450 µM corresponded to half-maximal inhibition in the data set “Cytotoxicity assay [1]” (IC50 at 48 h).
Turning to `COc1ccccc1C(=O)NC(=O)NC(=O)c1ccccc1OC` [JS-1-09, N,N′-Carbonylbis(2-methoxybenzamide)], in the data set with T. gondii (8 μM compound, 48 h), the “Inhibition of T. gondii growth” value was “almost completely inhibited”. Besides, the “Selectivity index (SI) = Cytotoxicity IC50/Anti-parasitic IC50” value with T. gondii (HFF cytotoxicity IC50 / anti-Toxoplasma IC50) amounted to 52.9. Moreover, the IC50 in the data set with T. gondii (Toxoplasma gondii, HFF, 48 h) was found to be 1.21 µM. Besides, in the data set on T. gondii (setting [3]), the inhibition at 20 µM is ~100%. Besides, the selectivity ratio at 48 h in the data set on T. gondii is ~53. The compound further displayed an IC50 at 48 h in “Cytotoxicity assay [2]” of 64 µM.
`CC(C)=CCC/C(C)=C/CNC(=O)NC(=O)c1ccc(F)c(F)c1F` [JS-2-20, (E)-N-((3,7-Dimethylocta-2,6-dien-1-yl)carbamoyl)-2,3,4-trifluorobenzamide]: in the data set on T. gondii (Toxoplasma gondii, HFF, 48 h), the IC50 turned out to be 10.9 µM. Also, in the data set on T. gondii (setting [3]), the inhibition at 20 µM was ~80%. The selectivity ratio at 48 h with T. gondii came out at 5.7. This compound also returned an IC50 at 48 h in “Cytotoxicity assay [2]” of 62.6 µM.
On to `O=C(NC(=O)c1ccc(F)c(F)c1F)OC1C2CC3CC(C2)CC1C3` (stereo not drawn) [JS-2-35, Adamantan-2-yl (2,3,4-trifluorobenzoyl)carbamate], for which the IC50 in the data set on T. gondii (Toxoplasma gondii, HFF, 48 h) was found to be 10.5 µM. For the same compound, the inhibition at 20 µM in the data set with T. gondii (setting [3]) is ~80%. For the same compound, in the data set on T. gondii, the selectivity ratio at 48 h was found to be 5.6. The compound further returned an IC50 at 48 h in the data set “Cytotoxicity assay [2]” of 59.2 µM.
Take `O=C(NC(=O)c1ccc(F)c(F)c1F)OC12CC3CC(CC(C3)C1)C2` [JS-2-49, Adamantan-1-yl (2,3,4-trifluorobenzoyl)carbamate]: the IC50 in the data set with T. gondii (Toxoplasma gondii, HFF, 48 h) stood at 12.1 µM. Further, in the data set with T. gondii (setting [3]), the inhibition at 20 µM was ~90%. Moreover, in the data set with T. gondii, the selectivity ratio at 48 h stood at 5.4. For the same compound, in “Cytotoxicity assay [2]”, the IC50 at 48 h turned out to be 65.5 µM.
As for `O=C1C(O)=C([C@H]2CC[C@H](c3ccc(Cl)cc3)CC2)C(=O)c2ccccc21` [atovaquone, reference compound], the inhibition at 0.5 µM in the data set on T. gondii (setting [3]) is ~100%.
Regarding `NC[C@@H]1O[C@H](O[C@H]2[C@@H](O)[C@H](O[C@@H]3[C@@H](O)[C@H](N)C[C@H](N)[C@H]3O[C@H]3O[C@H](CO)[C@@H](O)[C@H](O)[C@H]3N)O[C@@H]2CO)[C@H](N)[C@@H](O)[C@@H]1O` [paromomycin], the IC50 with Cryptosporidium is 450 µM.
